Measured values reported in ChEMBL document CHEMBL4689842, “EUbOPEN Chemogenomics Library wave 1” (2021).

System: U2OS
Experiment: Multiplex assay against U2OS
Format: toxicity, cell-based
Conditions: human
Method in brief: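 Per cents of healthy-nucleus cells form the tubulin, mitochondrial-mass and membrane-permeability phenotype values. Live cells were stained at seeding with Hoechst33342, BioTracker Green Microtubule Cytoskeleton Dye, MitoTracker Red and Annexin V Alexa Fluor 680. After compound addition they were imaged on a CQ1 microscope at 37°C and 5% CO2, and CellPathfinder machine-learning gating split them into Hoechst high-intensity objects or normal cells, normal cells into healthy, pyknosed or fragmented nuclei, and pyknosed cells into mitotic or apoptotic.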

[1] = 12 h, 1 µM, compound concentration 1 uM, replicate 1
[2] = 12 h, 1 µM, compound concentration 1 uM, replicate 2
[3] = 12 h, 10 µM, compound concentration 10 uM, replicate 1
[4] = 12 h, 10 µM, compound concentration 10 uM, replicate 2
[5] = 24 h, 1 µM, compound concentration 1 uM, replicate 1
[6] = 24 h, 1 µM, compound concentration 1 uM, replicate 2
[7] = 24 h, 10 µM, compound concentration 10 uM, replicate 1
[8] = 24 h, 10 µM, compound concentration 10 uM, replicate 2
[9] = 48 h, 1 µM, compound concentration 1 uM, replicate 1
[10] = 48 h, 1 µM, compound concentration 1 uM, replicate 2
[11] = 48 h, 10 µM, compound concentration 10 uM, replicate 1
[12] = 48 h, 10 µM, compound concentration 10 uM, replicate 2

## O=C(Nc1ccc(-n2nc(-c3cccnc3)cc2C(F)(F)F)cn1)c1ccc(-c2ccccc2)c(F)c1 [BI 2049]
[1]
  Population Apoptotic (%): 63%
  Population Fragmented Nuclei (%): 12%
  Population Healthy Nuclei (%): 74%
  Population Hoechst High Intensity Objects (%): 12%
  Population Membrane Permeable-Phenotype (%): 6%
  Population Mitochondria Different-Phenotype (%): 10%
  Population Mitotic Cells (%): 36%
  Population Normal (%): 87%
  Population Pyknosed Nuclei (%): 12%
  Population Tubulin-Different-Phenotype (%): 12%
  Total Cell Count: 99
[2]
  Population Apoptotic (%): 50%
  Population Fragmented Nuclei (%): 4%
  Population Healthy Nuclei (%): 85%
  Population Hoechst High Intensity Objects (%): 8%
  Population Membrane Permeable-Phenotype (%): 3%
  Population Mitochondria Different-Phenotype (%): 7%
  Population Mitotic Cells (%): 50%
  Population Normal (%): 91%
  Population Pyknosed Nuclei (%): 9%
  Population Tubulin-Different-Phenotype (%): 44%
  Total Cell Count: 69
[3]
  Population Apoptotic (%): 30%
  Population Fragmented Nuclei (%): 13%
  Population Healthy Nuclei (%): 69%
  Population Hoechst High Intensity Objects (%): 9%
  Population Membrane Permeable-Phenotype (%): 6%
  Population Mitochondria Different-Phenotype (%): 24%
  Population Mitotic Cells (%): 70%
  Population Normal (%): 90%
  Population Pyknosed Nuclei (%): 17%
  Population Tubulin-Different-Phenotype (%): 35%
  Total Cell Count: 129
[4]
  Population Apoptotic (%): 0%
  Population Fragmented Nuclei (%): 18%
  Population Healthy Nuclei (%): 81%
  Population Hoechst High Intensity Objects (%): 6%
  Population Membrane Permeable-Phenotype (%): 4%
  Population Mitochondria Different-Phenotype (%): 12%
  Population Mitotic Cells (%): 0%
  Population Normal (%): 93%
  Population Pyknosed Nuclei (%): 0%
  Population Tubulin-Different-Phenotype (%): 8%
  Total Cell Count: 65
[5]
  Population Apoptotic (%): 60%
  Population Fragmented Nuclei (%): 8%
  Population Healthy Nuclei (%): 79%
  Population Hoechst High Intensity Objects (%): 5%
  Population Membrane Permeable-Phenotype (%): 3%
  Population Mitochondria Different-Phenotype (%): 6%
  Population Mitotic Cells (%): 40%
  Population Normal (%): 94%
  Population Pyknosed Nuclei (%): 11%
  Population Tubulin-Different-Phenotype (%): 13%
  Total Cell Count: 136
[6]
  Population Apoptotic (%): 25%
  Population Fragmented Nuclei (%): 7%
  Population Healthy Nuclei (%): 83%
  Population Hoechst High Intensity Objects (%): 7%
  Population Membrane Permeable-Phenotype (%): 4%
  Population Mitochondria Different-Phenotype (%): 9%
  Population Mitotic Cells (%): 75%
  Population Normal (%): 92%
  Population Pyknosed Nuclei (%): 8%
  Population Tubulin-Different-Phenotype (%): 37%
  Total Cell Count: 96
[7]
  Population Apoptotic (%): 34%
  Population Fragmented Nuclei (%): 10%
  Population Healthy Nuclei (%): 71%
  Population Hoechst High Intensity Objects (%): 5%
  Population Membrane Permeable-Phenotype (%): 6%
  Population Mitochondria Different-Phenotype (%): 21%
  Population Mitotic Cells (%): 65%
  Population Normal (%): 94%
  Population Pyknosed Nuclei (%): 18%
  Population Tubulin-Different-Phenotype (%): 19%
  Total Cell Count: 135
[8]
  Population Apoptotic (%): 0%
  Population Fragmented Nuclei (%): 11%
  Population Healthy Nuclei (%): 84%
  Population Hoechst High Intensity Objects (%): 3%
  Population Membrane Permeable-Phenotype (%): 4%
  Population Mitochondria Different-Phenotype (%): 13%
  Population Mitotic Cells (%): 100%
  Population Normal (%): 96%
  Population Pyknosed Nuclei (%): 3%
  Population Tubulin-Different-Phenotype (%): 10%
  Total Cell Count: 82
[9]
  Population Apoptotic (%): 33%
  Population Fragmented Nuclei (%): 9%
  Population Healthy Nuclei (%): 82%
  Population Hoechst High Intensity Objects (%): 5%
  Population Mitochondria Different-Phenotype (%): 12%
  Population Mitotic Cells (%): 66%
  Population Normal (%): 94%
  Population Pyknosed Nuclei (%): 7%
  Population Tubulin-Different-Phenotype (%): 10%
  Total Cell Count: 200
[10]
  Population Apoptotic (%): 22%
  Population Fragmented Nuclei (%): 2%
  Population Healthy Nuclei (%): 91%
  Population Hoechst High Intensity Objects (%): 3%
  Population Membrane Permeable-Phenotype (%): 1%
  Population Mitochondria Different-Phenotype (%): 10%
  Population Mitotic Cells (%): 77%
  Population Normal (%): 96%
  Population Pyknosed Nuclei (%): 6%
  Population Tubulin-Different-Phenotype (%): 41%
  Total Cell Count: 146
[11]
  Population Apoptotic (%): 63%
  Population Fragmented Nuclei (%): 8%
  Population Healthy Nuclei (%): 74%
  Population Hoechst High Intensity Objects (%): 3%
  Population Membrane Permeable-Phenotype (%): 7%
  Population Mitochondria Different-Phenotype (%): 13%
  Population Mitotic Cells (%): 36%
  Population Normal (%): 96%
  Population Pyknosed Nuclei (%): 17%
  Population Tubulin-Different-Phenotype (%): 11%
  Total Cell Count: 181
[12]
  Population Apoptotic (%): 11%
  Population Fragmented Nuclei (%): 7%
  Population Healthy Nuclei (%): 85%
  Population Hoechst High Intensity Objects (%): 2%
  Population Membrane Permeable-Phenotype (%): 3%
  Population Mitochondria Different-Phenotype (%): 11%
  Population Mitotic Cells (%): 88%
  Population Normal (%): 97%
  Population Pyknosed Nuclei (%): 7%
  Population Tubulin-Different-Phenotype (%): 6%
  Total Cell Count: 128
